# Measured values reported in ChEMBL document CHEMBL4622938, “Discovery of phenanthridine analogues as novel chemical probes disrupting the binding of DNA to ΔFosB homodimers and ΔFosB/JunD heterodimers” (Bioorg Med Chem Lett, 2020).
# pIC50: −log10 of the molar value.
# What was measured:
# Protein FosB = target: T1, Protein FosB (Homo sapiens, UniProt P53539); assay: (§1) Inhibition of recombinant Hi6-tagged deltaFOSB (unknown origin) expressed in insect cells interaction with TAMRA labeled 5'-GTCGGTGACTCAAAACA-3' AP1 oligonucleotide measured after 15 mins by fluorescence polarization assay; conditions: for pIC50: read-out: IC50
# T1 sequence (P53539 whole entry): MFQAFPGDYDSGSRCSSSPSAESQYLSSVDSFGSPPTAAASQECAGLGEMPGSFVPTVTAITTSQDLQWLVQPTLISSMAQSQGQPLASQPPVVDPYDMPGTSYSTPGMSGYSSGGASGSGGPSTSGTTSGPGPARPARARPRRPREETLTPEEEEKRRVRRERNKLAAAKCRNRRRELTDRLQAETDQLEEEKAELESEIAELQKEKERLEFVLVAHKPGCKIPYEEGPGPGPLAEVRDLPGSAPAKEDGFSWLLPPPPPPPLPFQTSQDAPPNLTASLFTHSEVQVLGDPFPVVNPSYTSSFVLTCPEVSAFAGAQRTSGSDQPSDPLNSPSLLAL
# Method in brief: (§2)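 ΔFosB homodimer, 320 nM (as monomers). Compound serially diluted, 10 concentrations over 0–200 μM in quadruplicate. Compound premixed 5 min with 25 nM TAMRA-cdk5 AP-1 19-mer duplex in 20 mM HEPES pH 7.5, 50 mM NaCl, then protein added for 15 min. FP read at ex 530/540, em 590 nm. Compound-plus-oligo wells without protein serve as the interference control. Four-parameter fit; IC50 is mean ± SD of two independent days.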
# [1] = target: T2, Protein fosB/Transcription factor jun-D (Homo sapiens, UniProt P53539+P17535); assay: (§3) Inhibition of recombinant Hi6-tagged deltaFOSB (unknown origin)/His6-tagged JUND (unknown origin) expressed in insect cells interaction with TAMRA labeled 5'-GTCGGTGACTCAAAACA-3' AP1 oligonucleotide measured after 15 mins by fluorescence polarization assay
# T2 sequence (P53539 whole entry): T1 sequence (P53539 whole entry)
# T2 sequence (P17535 whole entry): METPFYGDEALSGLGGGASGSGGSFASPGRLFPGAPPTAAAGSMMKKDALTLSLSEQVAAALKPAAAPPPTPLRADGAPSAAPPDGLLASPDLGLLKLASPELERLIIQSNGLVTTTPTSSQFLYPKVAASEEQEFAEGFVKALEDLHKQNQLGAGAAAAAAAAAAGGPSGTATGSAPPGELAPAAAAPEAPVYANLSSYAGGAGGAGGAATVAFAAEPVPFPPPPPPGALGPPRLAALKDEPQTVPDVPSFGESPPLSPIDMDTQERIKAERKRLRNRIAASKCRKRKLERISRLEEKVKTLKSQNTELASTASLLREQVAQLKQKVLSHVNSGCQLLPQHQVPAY
# Method in brief: (§4)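 ΔFosB/JunD heterodimer, 280 nM (as monomers). Compound serially diluted, 10 concentrations over 0–200 μM in quadruplicate. Compound premixed 5 min with 25 nM TAMRA-cdk5 AP-1 19-mer duplex in 20 mM HEPES pH 7.5, 150 mM NaCl, then protein added for 15 min. FP read at ex 530/540, em 590 nm. Wells of compound with oligo and no protein check for DNA interference. IC50 from a four-parameter fit, mean ± SD of two independent days.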
# [2] = target: T3, Protein fosB/Transcription factor jun-D (Homo sapiens, UniProt P17535+P53539); assay: as §3; method in brief: as §4
# T3 sequence (P53539 whole entry): T1 sequence (P53539 whole entry)
# T3 sequence (P17535 whole entry): T2 sequence (P17535 whole entry)
# [3] = target: T4, Protein FosB (Homo sapiens) (UniProt P53539); assay: as §1; method in brief: as §2
# T4 sequence (whole entry): T1 sequence (P53539 whole entry)
# [4] = target: Protein fosB/Transcription factor jun-D (Homo sapiens) (UniProt P53539+P17535); assay: as §3; method in brief: as §4
SMILES,IC50 (Protein FosB),IC50 [1],pIC50 (Protein FosB),pIC50 [2],inhibition [3],inhibition [4]
CCc1nc2c(OC)cccc2c2cc(OC)cc(OC)c12,Not Active,Not Active,–,–,–,–
COc1cccc2c1N(C(C)=O)C(C(=O)O)C1CC=CC21 (configuration not stated),–,–,< 4.00,< 4.00,–,–
COc1cc(OC)c2c(C3CCNCC3)nc3c(OC)cccc3c2c1,–,–,4.24,4.25,Dose-dependent effect,Dose-dependent effect
COc1cc(OC)c2c(C3CCN(C(C)=O)CC3)nc3c(OC)cccc3c2c1,–,–,< 4.00,< 4.00,–,–
COc1cccc2c1NC(C(=O)O)C1CCCC21 (configuration not stated),–,–,< 4.00,< 4.00,–,–
COc1cc(OC)c2c(C3CCN(C(=O)OC(C)(C)C)CC3)nc3c(OC)cccc3c2c1,–,–,< 4.00,< 4.00,–,–
Cc1cccc2c3c(c(C(=O)O)nc12)CCC3,–,–,< 4.00,< 4.00,–,–
CCOC(=O)c1nc2c(C)cccc2c2c1CCC2,–,–,< 4.00,< 4.00,–,–
COc1cc(OC)c2c(C(=O)O)nc3c(OC)cccc3c2c1,–,–,< 4.00,< 4.00,–,–

# Further lines, results first:
IC50 (Protein FosB),IC50 [1],pIC50 (Protein FosB),pIC50 [2],inhibition [3],inhibition [4],SMILES
–,–,4.54,4.88,–,–,COc1cccc2c1NC(C(=O)O)C1CC=CC21 (configuration not stated)
–,–,< 4.00,< 4.00,–,–,CNC(=O)C1Nc2c(OC)cccc2C2C=CCC12 (configuration not stated)
–,–,< 4.00,< 4.00,–,–,COc1cccc2c1NC(CO)C1CC=CC21 (configuration not stated)
Not Active,Not Active,–,–,–,–,Cc1cccc2c1NC(C(=O)O)C1CC=CC21 (configuration not stated)
–,–,< 4.00,< 4.00,–,–,CCOC(=O)C1Nc2c(OC)cccc2C2C=CCC12 (configuration not stated)
–,–,< 4.00,< 4.00,–,–,COc1cccc2c1NC(C(=O)Nc1ccccc1)C1CC=CC21 (configuration not stated)
